Source: PubChem
Rows were chosen to be rich in hits. Some 2.3% of all compounds tested hit in one or more screens of this group.
RAM network inh = inhibitors of the yeast RAM network | S. cerevisiae dse1pr::URA3 reporter, 5-FOA growth OD615, 2 d; analog-sensitive cbk1-as2 kinase mutant strain | inhibition, % at 50 µM | 190,000 compounds, 1.8% hits | AID 868;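 active = inhibition above a set limit, 3 SD over mean compound inhibition, cut at about 8.4% in these data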;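 note: inhibition rescues growth on 5-FOA so higher OD means more RAM inhibition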
ABCB1 inh = human ABCB1 inhibition, ABCG2 as counter-screen | P08183 | CCRF-Adr cells, JC-1 efflux, flow cytometry | inhibition, % at 6.6 µM | 190,000 compounds, 0.067% hits | AID 1326; in the data active = inhibition above about 40%;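 note: higher value means more JC-1 retained so stronger ABCB1 efflux block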
Arbovirus inh = arbovirus infection inhibition; 200,000 compounds, 0.37% hits; arbovirus infection cell-based antiviral screen; inhibition, % at 10 µM; in the data active = inhibition above about 30%
ABCG2 inh = human ABCG2 inhibition, ABCB1 as counter-screen. Q9UNQ0. IgMXP3 cells, JC-1 efflux, flow cytometry. inhibition, % at 6.6 µM. 190,000 compounds, 0.1% hits. AID 1325;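 active = inhibition above 80%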
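Assay system – ABCG2 IgMXP3 and barcoded ABCB1 CCRF-Adr cell mix · Input – 3 million cells/mL in well · Reagent – JC-1 fluorescent substrate · Compound – single test compound dose, 6.6 µM final · Timing – 10 min exposure at 25 °C with rotation, no wash · Detection – flow cytometry of retained JC-1 fluorescence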
Hits are given with their value.

How did Cc1cccc(Cn2cc(/C=C/[N+](=O)[O-])c3ccccc32)c1 do in these assays?
RAM network inh: 11; ABCB1 inh: inactive; Arbovirus inh: inactive; ABCG2 inh: inactive

How did CC(C)(NO)/C(=N/O)c1ccc(Br)cc1 do in these assays?
RAM network inh: inactive; ABCB1 inh: inactive; Arbovirus inh: inactive; ABCG2 inh: inactive

What do the screens show for `Cc1ccc(CSc2ncnc3c2cnn3-c2ccccc2)cc1`?
RAM network inh: inactive; ABCB1 inh: inactive; Arbovirus inh: inactive; ABCG2 inh: inactive

What do the screens show for `Cc1cccc(-c2noc(CN(C)S(=O)(=O)c3cc(Cl)ccc3Cl)n2)c1`?
RAM network inh: 8.6; ABCB1 inh: inactive; Arbovirus inh: inactive; ABCG2 inh: inactive

What do the screens show for `CC1CCc2cc(F)cc3c(O)c(C(=O)NCC4CCCO4)c(=O)n1c23` (stereo not drawn)?
RAM network inh: 11; ABCB1 inh: inactive; Arbovirus inh: inactive; ABCG2 inh: inactive

Results for CCN(c1ccccc1)S(=O)(=O)c1ccc(C(=O)Oc2ccc(C(C)=O)cc2)cc1 ?
RAM network inh: 9.1; ABCB1 inh: inactive; Arbovirus inh: inactive; ABCG2 inh: inactive

Results for Cc1ccc(OCc2nnnn2-c2ccccc2)cc1 ?
RAM network inh: inactive; ABCB1 inh: inactive; Arbovirus inh: inactive; ABCG2 inh: inactive

Results for CCOC(=O)C1CCCN(Cc2ccccc2Cl)C1 (stereo not drawn) ?
RAM network inh: inactive; ABCB1 inh: inactive; Arbovirus inh: 87.7; ABCG2 inh: inactive

How did O=C(CCl)Nc1nc(-c2ccco2)c(-c2ccco2)s1 do in these assays?
RAM network inh: inactive; ABCB1 inh: inactive; Arbovirus inh: inactive; ABCG2 inh: inactive

What do the screens show for `CC(C)CNC(=O)c1oc2ccccc2c1COc1ccccc1`?
RAM network inh: 8.9; ABCB1 inh: inactive; Arbovirus inh: inactive; ABCG2 inh: inactive

How did CC(C)c1ccc(-c2noc(C3CCCN(C(=O)c4ccc(F)cc4F)C3)n2)cc1 (stereo not drawn) do in these assays?
RAM network inh: 10.4; ABCB1 inh: inactive; Arbovirus inh: inactive; ABCG2 inh: inactive

Results for COCCNC(=O)c1c(N)n(-c2cccc(C)c2)c2nc3ccccc3nc12 ?
RAM network inh: 10.0; ABCB1 inh: inactive; Arbovirus inh: inactive; ABCG2 inh: inactive

How did COc1ccc(S(=O)(=O)N2CCCCC2)cc1C(C)C do in these assays?
RAM network inh: 10; ABCB1 inh: inactive; Arbovirus inh: inactive; ABCG2 inh: inactive

What do the screens show for `COC(=O)c1cccc(S(=O)(=O)N(Cc2ccco2)Cc2cc3cc(OC)c(OC)cc3[nH]c2=O)c1`?
RAM network inh: 8.9; ABCB1 inh: inactive; Arbovirus inh: inactive; ABCG2 inh: inactive

What do the screens show for `CCN(c1ccccc1)S(=O)(=O)c1ccc(Cl)nc1`?
RAM network inh: inactive; ABCB1 inh: inactive; Arbovirus inh: inactive; ABCG2 inh: inactive

Results for COc1cc(/C=C2\SC(=O)N(c3ccc(Cl)cc3)C2=O)cc([N+](=O)[O-])c1O ?
RAM network inh: inactive; ABCB1 inh: inactive; Arbovirus inh: 57.2; ABCG2 inh: inactive

What do the screens show for `Cc1ccc(S(=O)(=O)N2CCCCCC2)cc1[N+](=O)[O-]`?
RAM network inh: inactive; ABCB1 inh: inactive; Arbovirus inh: inactive; ABCG2 inh: inactive

How did CCCOc1ccc(N2C(=O)CC(N(CCc3ccc(OC)cc3)C(=O)c3cccc(F)c3)C2=O)cc1 (stereo not drawn) do in these assays?
RAM network inh: inactive; ABCB1 inh: inactive; Arbovirus inh: inactive; ABCG2 inh: inactive

How did COc1ccc(OC)c(NC(=O)c2cc(-c3ccc(C)cc3O)n[nH]2)c1 do in these assays?
RAM network inh: inactive; ABCB1 inh: inactive; Arbovirus inh: 31; ABCG2 inh: inactive

Results for C=CCSc1nnc(COc2ccc(=O)n(-c3ccccc3)n2)n1CC ?
RAM network inh: inactive; ABCB1 inh: inactive; Arbovirus inh: inactive; ABCG2 inh: inactive

What do the screens show for `COc1ccc(N2CCN(C(=O)c3ccc4c(c3)OCO4)CC2)cc1`?
RAM network inh: inactive; ABCB1 inh: inactive; Arbovirus inh: inactive; ABCG2 inh: inactive

Results for COc1ccc(OCCNS(=O)(=O)c2ccc3oc4ccccc4c3c2)cc1 ?
RAM network inh: inactive; ABCB1 inh: inactive; Arbovirus inh: inactive; ABCG2 inh: inactive

Results for CC(=O)NC12CC3CC(C1)CC(C(=O)Nc1nccs1)(C3)C2 ?
RAM network inh: 10; ABCB1 inh: inactive; Arbovirus inh: inactive; ABCG2 inh: inactive

Results for CCCc1cc(=O)[nH]c(SCC(=O)CSc2nc(CCC)cc(=O)[nH]2)n1 ?
RAM network inh: inactive; ABCB1 inh: inactive; Arbovirus inh: inactive; ABCG2 inh: inactive

How did CN1CCNC(=O)C1CC(=O)NCC1(c2ccccc2)CCCCC1 (stereo not drawn) do in these assays?
RAM network inh: inactive; ABCB1 inh: inactive; Arbovirus inh: inactive; ABCG2 inh: inactive

What do the screens show for `Cc1ccc(N2C(=O)C3CC(c4ccccc4)=C4C5C=CC(C6C(=O)N(c7ccc(C)cc7)C(=O)C56)C4C3C2=O)cc1` (stereo not drawn)?
RAM network inh: inactive; ABCB1 inh: inactive; Arbovirus inh: 33; ABCG2 inh: inactive

Results for COc1ccc(Cn2c(C)c(C)c(C#N)c2NC(=O)Nc2ccccc2)cc1 ?
RAM network inh: inactive; ABCB1 inh: inactive; Arbovirus inh: inactive; ABCG2 inh: inactive

What do the screens show for `N#Cc1cc2c(nc1SCc1ccccc1)CCCCC2`?
RAM network inh: inactive; ABCB1 inh: inactive; Arbovirus inh: inactive; ABCG2 inh: inactive

What do the screens show for `CNc1c([N+](=O)[O-])cnn1-c1ccc(F)cc1`?
RAM network inh: inactive; ABCB1 inh: inactive; Arbovirus inh: inactive; ABCG2 inh: inactive

How did CCOC(=O)/C(=N\Nc1ccccc1)S(=O)(=O)c1ccccc1 do in these assays?
RAM network inh: inactive; ABCB1 inh: inactive; Arbovirus inh: inactive; ABCG2 inh: inactive

What do the screens show for `Cc1ccc(C(=O)N/C(=C\c2cccc([N+](=O)[O-])c2)C(=O)OCN2C(=O)c3ccccc3C2=O)cc1`?
RAM network inh: inactive; ABCB1 inh: inactive; Arbovirus inh: inactive; ABCG2 inh: inactive

How did CCOC(=O)CCSc1nc(-c2ccc3c(c2)OCO3)cc(C(F)(F)F)c1C#N do in these assays?
RAM network inh: 11; ABCB1 inh: inactive; Arbovirus inh: inactive; ABCG2 inh: inactive

How did CC(C)c1ccccc1NC(=O)COC(=O)CCN1C(=O)/C(=C\C=C\c2ccccc2)SC1=S do in these assays?
RAM network inh: inactive; ABCB1 inh: inactive; Arbovirus inh: inactive; ABCG2 inh: inactive

How did COc1cc(NC(=S)NCCC(c2ccccc2)c2ccccc2)cc(OC)c1 do in these assays?
RAM network inh: 9.1; ABCB1 inh: inactive; Arbovirus inh: inactive; ABCG2 inh: inactive

Results for Cc1cc2ccccc2c(=O)n1CC(=O)NCC(=O)N1CCCC(C)C1 (stereo not drawn) ?
RAM network inh: inactive; ABCB1 inh: inactive; Arbovirus inh: inactive; ABCG2 inh: inactive

Results for CC1=CC(C)(C)N(S(=O)(=O)c2ccc(C)cc2)c2ccccc21 ?
RAM network inh: 8.7; ABCB1 inh: inactive; Arbovirus inh: inactive; ABCG2 inh: inactive
